Measured values from ChEMBL document CHEMBL1141286, “Benzochromenones from the marine crinoid Comantheria rotula inhibit hypoxia-inducible factor-1 (HIF-1) in cell-based reporter assays and differentially suppress the growth of certain tumor cell lines” (J Nat Prod, 2007).

Assays:
OVCAR-4 = assay: Growth inhibition of human OVACAR4 cells; type: functional
A498 = assay: Growth inhibition of human A498 cells; type: functional
HT-29 = assay: Growth inhibition of human HT29 cells; type: functional
[1] = DPPH radical scavenging activity relative to Trolox; type: functional; parameters: concentration or dose not given beside the values
Summary of the method: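 Compounds were made up as DMSO stocks and diluted in isopropanol to a final 10 μM. Each was mixed with DPPH in isopropanol at 10 μM or 30 μM DPPH, and absorbance was read at 515 nm. Scavenging was calculated as [1 − OD515(compound)/OD515(control)] × 100, then expressed as a percentage of Trolox activity. One experiment was run in triplicate.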

HCC 2998 = assay: Growth inhibition of human HCC2998 cells; type: functional
HL-60 = assay: Growth inhibition of human HL60 cells; type: functional
SK-MEL-5 = assay: Growth inhibition of human SK-MEL5 cells; type: functional
UACC-257 = assay: Growth inhibition of human UACC257 cells; type: functional
NCI-H460 = assay: Growth inhibition of human NCI-H460 cells; type: functional
IGROV-1 = assay: Growth inhibition of human IGROV1 cells; type: functional
MOLT-4 = assay: Growth inhibition of human MOLT4 cells; type: functional
SF-539 = assay: Growth inhibition of human SF539 cells; type: functional
OVCAR-8 = assay: Growth inhibition of human OVACAR8 cells; type: functional
TK-10 = assay: Growth inhibition of human TK10 cells; type: functional
SK-MEL-2 = assay: Growth inhibition of human SK-MEL2 cells; type: functional
[2] = biological target: Hypoxia inducible factors; HIF-1-alpha, HIF-2-alpha (Homo sapiens, UniProt Q16665+Q99814); assay: Inhibition of HIF1 activation in human T47D cells by TK-luciferase assay; type: cell-based
Summary of the method: (§1)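 HIF-1 reporter (pHRE-TK-Luc) assays in transfected PC-3 or T47D cells; HIF-1 induced by hypoxia or by the hypoxia mimetic 1,10-phenanthroline (10 μM); compounds at half-log concentrations; luciferase activity measured; IC50 from experiments in triplicate.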

NCI-H226 = assay: Growth inhibition of human NCI-H226 cells; type: functional
RXF 393 = assay: Growth inhibition of human RXF393 cells; type: functional
Malme-3M = assay: Growth inhibition of human MALME-3M cells; type: functional
EKVX = assay: Growth inhibition of human EKVX cells; type: functional
M14 = assay: Growth inhibition of human M14 cells; type: functional
[3] = Inhibition of HIF1 activation in PC3 cells by TK-luciferase assay; type: cell-based; conditions: Homo sapiens, PC-3; summary of the method: as §1
[4] = Inhibition of 1,10-phenanthroline-induced HIF1 activation in PC3 cells by TK-luciferase assay; type: cell-based; conditions: Homo sapiens, PC-3; summary of the method: as §1
[5] = read-out: Log LC50 (the source's name) (converted)

## COc1cc(O)cc2cc3oc(C)cc(=O)c3c(OC)c12 [COMANTHERIN]
OVCAR-4
  GI50: > 100 µM
  LC50: > 100 µM
OVCAR-4; read-out: Log TGI (converted)
  TGI: > 100 µM
A498
  GI50: > 100 µM
  LC50: > 100 µM
A498; read-out: Log TGI (converted)
  TGI: > 100 µM
HT-29
  GI50: > 100 µM
HT-29; [5]
  CC50: > 100 µM
HT-29; read-out: Log TGI (converted)
  TGI: > 100 µM
[1]
  Activity: 40%
HCC 2998
  GI50: > 100 µM
HCC 2998; [5]
  CC50: > 100 µM
HCC 2998; read-out: Log TGI (converted)
  TGI: > 100 µM
HL-60
  GI50: > 100 µM
  LC50: > 100 µM
HL-60; read-out: Log TGI (converted)
  TGI: > 100 µM
SK-MEL-5
  GI50: > 100 µM
  LC50: > 100 µM
SK-MEL-5; read-out: Log TGI (converted)
  TGI: > 100 µM
UACC-257
  GI50: > 100 µM
  LC50: > 100 µM
UACC-257; read-out: Log TGI (converted)
  TGI: > 100 µM
NCI-H460
  GI50: > 100 µM
NCI-H460; [5]
  CC50: > 100 µM
NCI-H460; read-out: Log TGI (converted)
  TGI: > 100 µM
IGROV-1
  GI50: > 100 µM
IGROV-1; [5]
  CC50: > 100 µM
IGROV-1; read-out: Log TGI (converted)
  TGI: > 100 µM
MOLT-4
  GI50: > 100 µM
MOLT-4; [5]
  CC50: > 100 µM
MOLT-4; read-out: Log TGI (converted)
  TGI: > 100 µM
SF-539
  GI50: > 100 µM
  LC50: > 100 µM
SF-539; read-out: Log TGI (converted)
  TGI: > 100 µM
OVCAR-8
  GI50: > 100 µM
  LC50: > 100 µM
OVCAR-8; read-out: Log TGI (converted)
  TGI: > 100 µM
TK-10
  GI50: > 100 µM
  LC50: > 100 µM
TK-10; read-out: Log TGI (converted)
  TGI: > 100 µM
SK-MEL-2
  GI50: > 100 µM
  LC50: > 100 µM
SK-MEL-2; read-out: Log TGI (converted)
  TGI: > 100 µM
[2]
  IC50: 2.9 µM
NCI-H226
  GI50: > 100 µM
NCI-H226; [5]
  CC50: > 100 µM
NCI-H226; read-out: Log TGI (converted)
  TGI: > 100 µM
RXF 393
  GI50: > 100 µM
  LC50: > 100 µM
RXF 393; read-out: Log TGI (converted)
  TGI: > 100 µM
Malme-3M
  GI50: > 100 µM
Malme-3M; [5]
  CC50: > 100 µM
Malme-3M; read-out: Log TGI (converted)
  TGI: > 100 µM
EKVX
  GI50: > 100 µM
EKVX; [5]
  CC50: > 100 µM
EKVX; read-out: Log TGI (converted)
  TGI: > 100 µM
M14
  GI50: > 100 µM
  LC50 (50% lethal concentration): > 100 µM
M14; read-out: Log TGI (converted)
  TGI: > 100 µM
[3]
  IC50: 10 µM
[4]
  IC50: > 10 µM
